High-throughput results (PubChem)
This is a sample that favours compounds with a hit; in the whole collection about 2.3% have one here.
TRPC4 agonist: TRPC4 (mouse) channel activation | HEK293 TRPC4beta/mu-opioid, Fluo4 calcium fluorescence; hits give high values | B-score at 10 µM | Q9QUQ5 | hit rate 0.49% among 310,000;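 active = B-score above 5 SD of library B-scores, and initial fluorescence ratio not above library mean plus 5 SD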;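 note: positive B-score marks a calcium rise read as TRPC4 activation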
Target sequence (Q9QUQ5 whole entry, looked up): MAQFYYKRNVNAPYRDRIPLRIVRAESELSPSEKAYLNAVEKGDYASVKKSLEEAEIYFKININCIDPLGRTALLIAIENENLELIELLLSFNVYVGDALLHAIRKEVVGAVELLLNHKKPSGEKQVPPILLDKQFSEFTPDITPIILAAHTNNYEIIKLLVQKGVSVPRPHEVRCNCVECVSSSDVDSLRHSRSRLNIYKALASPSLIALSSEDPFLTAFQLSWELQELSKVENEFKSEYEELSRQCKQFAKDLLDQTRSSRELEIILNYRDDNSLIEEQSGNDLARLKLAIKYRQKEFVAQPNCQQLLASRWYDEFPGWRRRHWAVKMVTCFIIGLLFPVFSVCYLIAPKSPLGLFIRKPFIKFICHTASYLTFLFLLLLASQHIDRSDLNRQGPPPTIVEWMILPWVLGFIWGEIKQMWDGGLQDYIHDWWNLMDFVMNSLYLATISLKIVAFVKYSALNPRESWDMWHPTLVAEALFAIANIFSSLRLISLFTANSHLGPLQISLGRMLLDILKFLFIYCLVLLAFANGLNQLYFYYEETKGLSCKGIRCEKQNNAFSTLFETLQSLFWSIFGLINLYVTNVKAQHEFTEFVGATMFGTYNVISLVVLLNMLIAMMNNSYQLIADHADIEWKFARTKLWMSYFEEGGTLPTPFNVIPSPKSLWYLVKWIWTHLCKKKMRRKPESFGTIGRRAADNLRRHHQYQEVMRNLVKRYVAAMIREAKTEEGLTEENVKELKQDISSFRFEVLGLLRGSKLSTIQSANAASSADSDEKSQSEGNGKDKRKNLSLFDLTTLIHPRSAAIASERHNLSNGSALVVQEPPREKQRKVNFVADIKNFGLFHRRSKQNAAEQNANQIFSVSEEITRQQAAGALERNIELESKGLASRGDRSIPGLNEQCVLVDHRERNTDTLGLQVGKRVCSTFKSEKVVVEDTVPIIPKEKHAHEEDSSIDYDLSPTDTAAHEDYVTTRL
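Assay system: HEK293 stable line with TRPC4beta plus mu-opioid receptor; schedule: 45 min room-temperature Fluo4 loading, 110 s read; technique: kinetic Fluo4 calcium fluorescence; evaluation: integrated baseline-normalised fluorescence ratio, converted to per-well B score; controls: buffer (low) and maximal DAMGO (high)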
TRPC4 potent: allosterically enhances the mouse TRPC4 cation channel | Q9QUQ5 | HEK293 TRPC4beta/mu-opioid, DAMGO EC20, Fluo-4 Ca2+ flux; hits give high values | B-score at 10 µM | hit rate 0.42% among 310,000;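 active = B-score of calcium response area above 5 SD of library B-scores, with initial fluorescence ratio within 5 SD of library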
TRPC6 inh: mouse TRPC6 channel inhibition. AID 2553. B-score at 10 µM. Q61143. HEK293-TRPC6, membrane potential dye, ACh-evoked depolarization; hits give low values. hit rate 1.1% among 310,000;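 active = B-score under library mean minus 3 SD, initial fluorescence not abnormally high, positive integrated signal ratio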;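 note: B-score derived from integrated fluorescence ratio over the kinetic read; more negative B-score means stronger inhibition of depolarization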
TRPC4 inh: inhibitors of mouse TRPC4 channel; Q9QUQ5; HEK293 TRPC4beta/mu-opioid, DAMGO-evoked Fluo4 calcium flux; hits give low values; B-score at 10 µM; hit rate 0.39% among 300,000; AID 2247;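 active = B-score over 3 SD under the library average, no early fluorescence shift, positive overall ratio signal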
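Test system – stable TRPC4beta/mu-opioid receptor HEK293 cells · Probe or stimulus – DAMGO, a submaximal dose followed by a maximal one · Dosing – one concentration per compound · Signal – Fluo4 calcium fluorescence by kinetic imaging, 5 s 1 Hz baseline · Evaluation – per-well B score of integrated baseline-normalized Fluo4 ratio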
TRPC6 activator: mouse TRPC6 channel activation. Q61143. HEK293-TRPC6 membrane potential dye fluorescence; hits give high values. B-score at 10 µM. hit rate 0.13% among 310,000;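 active = B-score of the integrated fluorescence ratio above library mean plus 3 SD, and starting fluorescence ratio within library mean plus 5 SD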;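 note: higher score means more depolarization so channel activation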
TRPC4 sel inh 2: mouse TRPC4 off-target activity of TRPC6 inhibitors, second screen; inhibition, % at 10 µM; HEK293 TRPC4/MOR, membrane potential dye fluorescence; channel activated by saturating DAMGO dose; shares compounds with TRPC6 inh; AID 2776; hit rate 42% among 920;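 active = compounds whose fluorescence signal differed from control wells by over 3 SD, either direction, in both duplicate plates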
TRPC4 spec: mouse TRPC4 off-target activity of TRPC6 inhibitors; activity change, negative = inhibition, % at 10 µM; AID 2777; hit rate 61% among 920; shares compounds with TRPC6 inh; HEK293 TRPC4/mu-opioid, membrane potential fluorescence;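 active = rise or fall in signal beyond 3 SD of buffer-only wells in both replicate plates, either sign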;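 note: integrated kinetic ratio of fluorescence range over baseline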
HEK293 MPD ctr 2-1: second check of TRPC6 inhibitor effects in parental HEK293 cells. signal change vs control, % at 10 µM. AID 2779. shares compounds with TRPC6 inh. hit rate 31% among 920. parental HEK293 membrane potential dye fluorescence; maximal acetylcholine challenge after compound addition;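 active = membrane potential signal moving either way by over 3 SD of the maximum-effect control, in both duplicate plates, meaning non-specific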
HEK293 MPD ctr-1: checks TRPC6 inhibitor effects in parental HEK293 cells | membrane potential signal change, % at 10 µM | hit rate 60% among 920 | AID 2780 | shares compounds with TRPC6 inh | parental HEK293 membrane potential dye fluorescence;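 active = membrane potential signal shifting up or down by more than 3 SD of buffer-only wells, on both duplicate plates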
HEK293 MPD ctr-2: checks TRPC6 modulator effects in parental HEK293 cells. membrane potential dye fluorescence. membrane potential signal change, % at 10 µM. hit rate 51% among 2,400. AID 488924. shares compounds with TRPC6 inh;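 active = membrane potential signal moves up or down beyond 5 SD from buffer-only wells, on both duplicate plates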
HEK293 MPD ctr 2-2: second counter-screen for TRPC6 modulators: effect in parental HEK293 cells; hit rate 14% among 2,400; inhibition, % at 10 µM; shares compounds with TRPC6 inh; membrane potential dye fluorescence; after compound, maximal acetylcholine stimulation;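 active = membrane potential signal drops by more than 5 SD from the mean control signal, in both duplicate plates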
TRPC4 ctr mod: tests whether TRPC6 modulators also affect mouse TRPC4 | shares compounds with TRPC6 inh | HEK293 TRPC4/mu-opioid, membrane potential fluorescence | percent change from control (negative = decrease, positive = increase), % at 10 µM | hit rate 69% among 2,400;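 active = membrane potential signal moved up or down beyond 5 SD of buffer control wells, in both duplicate plates, actives on both sides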
TRPC4/MOR inh 2: mouse TRPC4 off-target activity of TRPC6 modulators, second screen; shares compounds with TRPC6 inh; inhibition, % at 10 µM; HEK293 TRPC4/mu-opioid, membrane potential dye fluorescence; stimulated with maximal-effect DAMGO; hit rate 55% among 2,400;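 active = drop in membrane potential signal beyond 5 SD of the control wells in both duplicate plates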;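 note: TRPC4 counter screen for TRPC6 hits run under conditions tuned for TRPC6 not TRPC4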
TRPC6 block conf: mouse TRPC6 inhibitor confirmation; inhibition, % at 10 µM; shares compounds with TRPC6 inh; HEK293-TRPC6, membrane potential dye, ACh-evoked depolarization; AID 488960; hit rate 43% among 3,300;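 active = fluorescence ratio falls more than 5 SD below the full-stimulation control mean, in both duplicate runs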;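 note: integrated fluorescence ratio of peak minus minimum over baseline after agonist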
TRPC6 act confirm: mouse TRPC6 activator confirmation; shares compounds with TRPC6 inh; AID 488961; activation, % at 10 µM; hit rate 11% among 2,800; HEK293-TRPC6 membrane potential dye fluorescence, FDSS;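 active = ratio signal rise beyond 5 SD above unstimulated control wells' mean, seen in both duplicate runs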
Numbers stand for hits; n = inactive; x = no result shown.

SMILES | TRPC4 agonist | TRPC4 potent | TRPC6 inh | TRPC4 inh | TRPC6 activator | HEK293 MPD ctr-2 | HEK293 MPD ctr 2-2 | TRPC4 ctr mod | TRPC4/MOR inh 2 | TRPC6 block conf | TRPC6 act confirm | others
COc1ccc(C)cc1NC(=O)CCNS(=O)(=O)c1ccc2c(c1)CCC(=O)N2 | n | n | n | n | n | x | x | x | x | x | x
COC(=O)c1sccc1NC(=O)c1ccc(OC)cc1 | n | n | n | n | n | x | x | x | x | x | x
CN1CCc2c(sc3c2C(=O)NC(/C=C\c2ccccc2)N3)C1 (stereo unspecified) | n | n | -5.7 | n | n | n | n | -14% | 63% | 58% | n
Fc1ccc(CSc2nnc(-c3ccccn3)o2)cc1 | n | n | n | n | n | x | x | x | x | x | x
CCOc1ccc(Nc2cc(C)nc3ccc(C)cc23)cc1 | n | n | -6.4 | n | n | -135% | n | -29% | 58% | 50% | n
COc1ccc(C(C(=O)NC2CCCC2)N(C(=O)c2csnn2)C2CCCC2)cc1 (stereo unspecified) | n | n | -6.31 | n | n | n | n | 18.0% | n | n | x
CC(C)N(C)CCOC(=O)C1COc2ccccc2O1 (stereo unspecified) | n | n | n | n | n | x | x | x | x | x | x
Cc1cccc(NC(=O)COc2ccc(/C=C\c3[nH]c(=O)[nH]c(=O)c3[N+](=O)[O-])cc2)c1 | n | n | n | n | 13.6 | n | n | n | n | n | n
CCOC(=O)c1ccccc1NC(=O)COC(=O)CSc1ccccc1 | n | n | n | n | n | x | x | x | x | x | x
CCN(CC)CCNc1ccc(CO)c2sc3ccccc3c(=O)c12 | n | n | -5.2 | n | n | -96% | n | -37% | 67% | n | n
Cc1cc2c3c(ccc(C)c3n1)N=CN2c1ccccc1 | n | n | -8.07 | n | n | -240.0% | 77.0% | -46.5% | 65.5% | 52.5% | n
C#CCOc1ccc(/C=N/NC(=O)c2cccnc2)cc1OCC | n | n | n | n | n | x | x | x | x | x | x
COc1ccc(N2C(=O)CSC2c2ccc3c(c2)OCO3)cc1 (stereo unspecified) | n | n | -7.54 | n | n | x | x | x | x | n | n | TRPC4 sel inh 2=n;TRPC4 spec=n;HEK293 MPD ctr 2-1=n;HEK293 MPD ctr-1=n
Cc1c(N2C(=O)/C(=C/C3CC=CCC3)SC2=S)c(=O)n(-c2ccccc2)n1C (stereo unspecified) | n | n | n | n | n | x | x | x | x | x | x
Cc1cc(C)c2cc3c(ccn3C3OC[C@H](O)[C@H](O)[C@H]3O)cc2n1 (stereo partly specified) | n | n | -7.1 | n | n | n | n | -68% | 34% | n | n
CCc1ccccc1Nc1nc2ccccc2n1CC | n | n | n | n | n | x | x | x | x | x | x
Cc1ccc(Cl)cc1N1CCN(CC(=O)Nc2ccc(CN3CCCCC3)cc2)CC1 | n | n | -5.5 | n | n | 152% | n | 19% | 76% | 44% | x
O=C(CCOc1ccccc1)OCC(=O)c1cc2ccccc2o1 | n | n | -9.29 | n | n | x | x | x | x | n | n | TRPC4 sel inh 2=n;TRPC4 spec=n;HEK293 MPD ctr 2-1=n;HEK293 MPD ctr-1=n
CCc1cc(CNC(=O)c2ccc(OC3CCN(CCc4ccccc4)CC3)cc2)on1 | n | n | n | n | n | x | x | x | x | x | x
